Screens as filed in PubChem.
UCH37 DUB inh: human UCH37 deubiquitinating enzyme inhibition; Q9Y5K5; purified proteasome/UCH37, Ub-AMC cleavage fluorescence; inhibition, % (test concentration not listed); hit rate 0.33% among 330,000;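 active = mean inhibition over replicate wells above about 20%, limit read from the data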;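 note: 0% = compound-free wells with enzyme and 100% = wells lacking proteasome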
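System: Proteasome-associated human UCH37 deubiquitinase; Input: 0.15 nM proteasome in added enzyme buffer; Also added: Ub-AMC substrate from 1 µM stock; Incubation: 30 min compound-proteasome preincubation then 25 min substrate reaction, room temperature; Detection: fluorescence, ex 355 nm, em 460 nm; Read-out: % inhibition of Ub-AMC cleavage fluorescence; Benchmarks: no-proteasome and no-compound wells.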
UBC13 polyUb: blocks human UBC13 polyubiquitin chain formation | P61088 | TR-FRET | inhibition, % at 20 µM | hit rate 0.47% among 330,000; in the data active = inhibition above about 45%, passing the limit was not always enough; inconclusive = no clear call, values can overlap the other calls
Target sequence (P61088 whole entry, looked up): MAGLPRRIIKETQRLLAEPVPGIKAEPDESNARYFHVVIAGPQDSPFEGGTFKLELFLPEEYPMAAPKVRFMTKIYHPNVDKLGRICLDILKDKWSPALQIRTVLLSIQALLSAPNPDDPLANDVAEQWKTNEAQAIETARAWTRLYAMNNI
Apaf1 inhib: inhibitors of human Apaf-1 apoptosome; reconstituted apoptosome caspase-3 activity, DEVD-Rh110 fluorescence; hit rate 0.71% among 330,000; O14727; AID 489030; inhibition, % at 20 µM; active = inhibition of at least 40% at 20 µM;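 note: plate controls were DMSO wells for no effect and DEVD-CHO caspase inhibitor wells for full effect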
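Material: cell-free apoptosome with Apaf-1, procaspase-3 and caspase-9; Buffer or medium: Hepes pH 7.5 with detergent and BSA; Reagent: cytochrome c trigger plus (Z-DEVD)2-Rh110 caspase-3 substrate; Times: compound with Apaf-1, dATP, procaspase-3 30 min, then 50 min reaction, room temperature; Technique: Rh110 fluorescence intensity.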
MEKK3 PB1 HTS: raises or lowers MEK5 binding to the human MEKK3 PB1 domain. binding response (% of control), % at 10 µM. Q99759. bead-based flow cytometry, Alexa488-MEK5 binding to MEKK3; actives lie on both sides; 0 = blocked by unlabeled MEK5, 100 = vehicle. hit rate 1.4% among 290,000. AID 1529;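 active = binding response more than 3 SD above or below the average of its plate-row segment, actives on both sides; inconclusive = wells at one plate position flagged as instrument error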;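 note: Alexa488 bead fluorescence after subtracting the streptavidin-only scavenger bead signal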
MEKK2mut PB1 HTS: signal of MEK5 binding to mutant human MEKK2 PB1 domain; percent response, % at 10 µM; bead flow cytometry, Alexa488-MEK5 binding to MEKK2 mutant; hit rate 0.35% among 290,000; AID 1530; in the data active = percent response above about 24%, passing the limit was not always enough
MEKK2wt PB1 HTS: raises or lowers MEK5 binding to wildtype human MEKK2 PB1 domain; Q9Y2U5; bead flow cytometry, Alexa488-MEK5 binding to MEKK2 WT; actives lie on both sides; binding response (% of control), % at 10 µM; hit rate 1.1% among 290,000; in the data active = binding response below about 67% or above about 130%; inconclusive = no clear call, values can overlap the other calls; inactive = in between
MEKK2wt confirm: raises or lowers MEK5 binding to wildtype human MEKK2, retest. shares compounds with MEKK3 PB1 HTS. bead flow cytometry, Alexa488-MEK5 binding to MEKK2 WT; actives lie on both sides. binding response (% of control), % at 10 µM. hit rate 2.4% among 5,900. AID 1892; in the data active = binding response below about 16% or above about 210%; inactive = in between
MEKK2mut confirm: signal of MEK5 binding to mutant human MEKK2, retest; shares compounds with MEKK3 PB1 HTS; percent response, % at 10 µM; AID 1893; hit rate 2% among 5,900; bead flow cytometry, Alexa488-MEK5 binding to MEKK2 mutant; in the data active = percent response mostly above about 71%, no sharp cut-off; inactive = mostly below about 38%;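 note: higher means compound restores mutant binding toward wildtype level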
MEKK3 confirm: confirmation of inhibitors of MEK5 binding to human MEKK3 | binding response (% of control), % at 10 µM | shares compounds with MEKK3 PB1 HTS | AID 1894 | bead flow cytometry, Alexa488-MEK5 binding to MEKK3; stronger effect = lower value | hit rate 1.8% among 5,900;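 active = binding response below 72% of control, or above a set upper limit, though filed actives all read lower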;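 note: 100% = DMSO only wells and 0% = binding blocked by excess unlabeled MEK5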
Casp3 counter: caspase-3 inhibition (UBC13 counter-screen) | Recombinant caspase-3, Caspase-Glo 3/7 luminescence, 60 min | inhibition, % at 20 µM | shares compounds with UBC13 polyUb | hit rate 4% among 1,400;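 active = mean inhibition across replicates above about 26%, limit read from the data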;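 note: plate controls were DMSO with caspase-3 for no effect and DMSO wells lacking enzyme for full effect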
Target sequence (P42574 whole entry, looked up): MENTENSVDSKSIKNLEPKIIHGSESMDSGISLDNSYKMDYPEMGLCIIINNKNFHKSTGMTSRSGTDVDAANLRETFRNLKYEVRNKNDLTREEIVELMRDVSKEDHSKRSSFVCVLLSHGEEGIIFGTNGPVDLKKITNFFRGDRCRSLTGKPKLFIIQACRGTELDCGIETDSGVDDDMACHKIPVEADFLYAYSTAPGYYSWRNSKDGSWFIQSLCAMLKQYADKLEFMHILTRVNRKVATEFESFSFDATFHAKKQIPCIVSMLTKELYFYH
UBC13 confirm: confirmation of human UBC13 polyubiquitin inhibitors. inhibition, % at 10 µM. hit rate 68% among 1,400. UBC13 polyubiquitination, TR-FRET, biochemical. shares compounds with UBC13 polyUb. AID 488859; in the data active = inhibition above about 45%; inconclusive = no clear call, values can overlap the other calls
Apaf-1 inh conf: Apaf-1 inhibition, single-dose confirmed. hit rate 25% among 1,800. AID 504614. inhibition, % at 20 µM. shares compounds with Apaf1 inhib. reconstituted apoptosome, caspase-3 DEVD-Rh110 fluorescence;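 active = mean inhibition of at least 40% at 20 µM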;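 note: plate controls were DMSO wells for no effect and DEVD-CHO caspase inhibitor control wells for full effect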
Rh110 interf inh: interferes with Rh110 fluorescence, flagging false Apaf-1 inhibitors; shares compounds with Apaf1 inhib; Rh110 fluorescence interference, quenched caspase reaction; activation (fluorescence interference), % at 20 µM; 1,800 tested, under 10 active; AID 504615;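 active = signal rise of 40% or more at 20 µM, treated as a fluorescence artifact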
Apaf1 inh interf: shows fluorescence interference in the Apaf-1 inhibitor assay format | fluorescence interference counterscreen, Apaf-1 assay format | shares compounds with Apaf1 inhib | IC50, µM | 460 tested, under 10 active; call rule not given here
The depositor's hits bear a star; ? = inconclusive; . = no result given; [ ] = remark or other dose. Rows were chosen to be rich in hits. Some 3% of all compounds tested hit in one or more screens of this group.

SMILES	UCH37 DUB inh	UBC13 polyUb	Apaf1 inhib	MEKK3 PB1 HTS	MEKK2mut PB1 HTS	MEKK2wt PB1 HTS	MEKK2wt confirm	MEKK2mut confirm	MEKK3 confirm	Casp3 counter	UBC13 confirm	Apaf-1 inh conf	Rh110 interf inh	Apaf1 inh interf
CCCCCCCCCCOC(=O)Cn1c(COc2ccccc2OC)[n+](C)c2ccccc21	.	63.9*	71.2*	111.0	61.0*	238.0*	251.0*	141.0*	112.0	0.8	68.0*	64.8*	33.9	>100
CN(CC(=O)Nc1ccc(Cl)c(C(F)(F)F)c1)C(=O)CCN1C(=O)C2CC=CCC2C1=O (stereo not given)	4.1	1.2	18.9	.	.	.	.	.	.	.	.	.	.	.
COc1ccc(-c2cc(-c3ccc(F)cc3)nc(N3CCN(C)CC3)n2)cc1	-22.0	21.7	65.3*	122.0	39.0	201.0*	205.0	78.0*	117.0	.	.	6.5	8.9	.
CCOC(=O)C1=C(c2ccccc2)NC(N)=NC1c1ccc(OCc2ccc(C(=O)OC)cc2)cc1 (stereo not given)	0.5	54.6*	60.6*	109.0	49.0	194.0*	260.0*	76.0*	112.0	-4.0	92.4*	62.1*	-7.8	>100
CCN1/C(=C/c2ccc3cc(C)ccc3[n+]2CC)Sc2cc(C)c(C)cc21	10.6	16.0	64.5*	44.0*[inhibitor]	13.0	37.0*	33.0	-23.0	58.0*	.	.	59.6*	-18.9	>100
O=C(c1ccccc1)C1C(c2ccccc2)C1[N+](=O)[O-] (stereo not given)	-0.4	-11.4	4.2	110.0	7.0	109.0	.	.	.	.	.	.	.	.
CCCCCCCCCCCCCCCCn1cc[n+](C)c1	75.9*	73.2*	79.9*	113.0	76.0*	213.0*	148.0	17.0	100.0	-3.1	98.9*	43.8*	13.9	>100
CC(C)OC(=O)CSc1n[nH]c(-c2cccnc2)n1	1.8	-3.7	10.0	99.0	0.0	100.0	.	.	.	.	.	.	.	.
COc1ccc(C[C@H]2CN3C(=NC[C@H]3Cc3ccccc3)N2CCNC(=O)c2ccc(C)c(Br)c2)cc1	1.2	71.9*	42.9*	105.0	27.0*	154.0*	176.0	26.0	105.0	-2.3	61.3*	40.6*	10.6	>100
Cc1noc(/C=C/c2cccs2)c1S(=O)(=O)N1CCC(C(=O)NCCCN2CCC(C)CC2)CC1	11.4	49.2*	40.0*	106.0	57.0*	186.0*	115.0	7.0	103.0	-0.1	18.2	15.7	6.9	.
CC(=O)Nc1cccc(N2C(=O)CCC2=O)c1	2.1	3.4	-18.0	108.0	-6.0	110.0	.	.	.	.	.	.	.	.
CCCCCc1cc(=O)oc2c(C(CCN3CCCC(C)C3)c3cc(OC)c(OC)c(OC)c3)c(OC)cc(OC)c12 (stereo not given)	-0.7	66.7*	60.4*	115.0	29.0*	163.0*	203.0	45.0	110.0	0.5	40.4	18.4	6.8	.
O=C(Nc1nc2ccccc2[nH]1)c1ccc(Cl)cc1	-20.3	10.0	11.2	100.0	2.0	100.0	.	.	.	.	.	.	.	.
